# PREPL inh = human PREPL enzyme inhibition | Q4J6C6 | recombinant PREPL, fluorescence polarization activity-based probe | inhibition, % at 5.96 µM | hit rate 0.68% among 320,000;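 note: 0% = enzyme with DMSO and 100% = wells lacking enzyme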
# Target sequence (Q4J6C6 whole entry, looked up): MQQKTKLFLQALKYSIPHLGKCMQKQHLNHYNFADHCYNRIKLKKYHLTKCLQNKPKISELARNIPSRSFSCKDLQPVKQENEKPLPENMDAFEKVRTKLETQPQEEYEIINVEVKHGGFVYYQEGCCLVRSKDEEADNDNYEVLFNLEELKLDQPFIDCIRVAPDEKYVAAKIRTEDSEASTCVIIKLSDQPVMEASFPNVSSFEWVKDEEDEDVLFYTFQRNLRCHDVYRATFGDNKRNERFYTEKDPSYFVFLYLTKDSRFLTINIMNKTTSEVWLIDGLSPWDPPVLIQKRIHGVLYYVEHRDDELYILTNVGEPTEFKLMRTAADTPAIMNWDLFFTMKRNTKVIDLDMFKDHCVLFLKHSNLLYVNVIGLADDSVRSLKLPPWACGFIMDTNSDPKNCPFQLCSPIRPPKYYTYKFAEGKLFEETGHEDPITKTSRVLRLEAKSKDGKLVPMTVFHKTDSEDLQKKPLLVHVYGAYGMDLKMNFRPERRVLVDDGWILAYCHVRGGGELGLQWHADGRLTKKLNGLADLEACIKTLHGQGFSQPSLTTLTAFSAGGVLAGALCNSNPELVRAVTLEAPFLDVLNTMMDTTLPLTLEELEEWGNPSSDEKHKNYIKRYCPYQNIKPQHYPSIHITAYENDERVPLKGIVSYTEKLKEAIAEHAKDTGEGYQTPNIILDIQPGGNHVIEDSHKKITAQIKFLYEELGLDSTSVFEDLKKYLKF
# PP1 inh = blocks human PP1-alpha phosphatase, a PP5 counter-screen | P62136 | purified PP1alpha, OMFP fluorescence | inhibition, % at 6.7 µM | hit rate 0.9% among 320,000 | AID 2235;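 active = inhibition above the mean inhibition of all tested compounds plus 3 SD, computed separately for each screening campaign, cut at about 15% in these data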
# Fh CTSL1 inh = counter-screen for PFM18AAP inhibitors: inhibitors of F. hepatica cathepsin L1; hit rate 0.49% among 300,000; inhibition, % at 5.96 µM; recombinant F. hepatica cathepsin L1, Z-Leu-Arg-MCA fluorescence;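 active = inhibition above the mean of all tested compounds plus 3 SD, set per screening campaign, cut at about 17% in these data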;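 note: 0% = plate median of test compound wells and 100% = 1 µM Z-Phe-Ala-diazomethylketone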
# UBC13 inh = inhibitors of human UBC13 polyubiquitin chain formation. hit rate 0.47% among 330,000. inhibition, % at 20 µM. P61088. TR-FRET; in the data active = inhibition above about 45%, passing the limit was not always enough
# PP5 inh = blocks human protein phosphatase 5 activity. hit rate 0.18% among 320,000. purified PP5c, OMFP substrate fluorescence. P53041. inhibition, % at 6.7 µM;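 active = inhibition above the campaign's mean inhibition across all tested compounds plus 3 SD, cut at about 9.5% in these data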;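 note: 0% = DMSO only and 100% = 100 µM cantharidin control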
# UCH37 DUB inh = inhibitors of human deubiquitinating enzyme UCH37; inhibition, % (no concentration beside the values); Q9Y5K5; purified proteasome/UCH37, Ub-AMC cleavage fluorescence; hit rate 0.33% among 330,000;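 active = mean inhibition over replicate wells above about 20%, limit read from the data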;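 note: 0% = compound-free wells with enzyme and 100% = wells lacking proteasome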
#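 Material: human UCH37 enzyme supplied as purified proteasome complex. Measure: % inhibition of Ub-AMC cleavage fluorescence. Medium: pH 7.4 Tris-HCl (50 mM) with ovalbumin, ATP-MgCl2, DTT. Times: 30 min preincubation with enzyme, 25 min cleavage at room temperature. Detection: AMC fluorescence intensity at 355/460 nm.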
# PREPL confirm = human PREPL inhibition, confirmation; recombinant PREPL, fluorescence polarization activity probe; inhibition, % at 5.96 µM; hit rate 67% among 2,000; AID 2803; shares compounds with PREPL inh;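 note: 0% = protein with DMSO and 100% = wells lacking protein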
# * hit, by the source's call; i = inactive; nt = not tested or not shown. Most compounds without a hit are left out; they make up all but 2.3% or so of the library. Cut-off read from the data, not from the text of the source, unless noted: active = inhibition above about 43%; inactive = the rest.
SMILES,PREPL inh,PP1 inh,Fh CTSL1 inh,UBC13 inh,PP5 inh,UCH37 DUB inh,PREPL confirm
Cc1cc(NS(=O)(=O)c2ccc(Nc3nc(-c4sc(NC(=O)c5ccccc5)nc4C)cs3)cc2)no1,66*,15,-2,-3,4,-74,63*
CCn1c(=O)c(C(=O)NNC(=O)c2ccccc2F)c(O)c2ccccc21,19,8,2,15,1,-2,nt
Cc1ccc(S(=O)(=O)NN=Cc2ccccc2OCc2ccccc2)cc1,nt,nt,nt,nt,nt,1,nt
CC(=NNC(=O)c1ccc(Cl)c(Cl)c1)c1ccc(Br)s1,nt,nt,nt,nt,nt,-33,nt
COc1cc(/C=C2/C(=O)NN(c3ccc(Cl)c(Cl)c3)C2=O)cc([N+](=O)[O-])c1O,53*,10,1,nt,2,22*,20
O=C(NN=Cc1ccc[nH]1)c1cccnc1,nt,nt,nt,nt,nt,14,nt
COc1ccc(NC(=O)NCCCN2CCN(c3ccccc3F)CC2)cc1,49*,-7,-4,16,-2,3,35
Oc1ccc(-c2cnc3ccccc3n2)cc1,-8,-3,0,5,-1,-2,nt
O=C(CN1C(=O)c2ccccc2C1=O)Nc1cccc2cccnc12,-10,0,-4,14,2,4,nt
O=C(Cc1cccc2ccccc12)Nc1nnc(-c2cccc([N+](=O)[O-])c2)s1,46*,2,2,-28,1,2,28
COc1cc(/C=C(\C#N)c2ccccn2)ccc1OCc1ccccc1Cl,47*,-3,3,nt,0,-30,40
C/C(C=NNC(=O)c1cccnc1)=C\c1ccco1,nt,nt,nt,nt,nt,11,nt
Cc1cc2c(N)cccc2nn1,68*,1,-3,-42,0,nt,11
C/C(C=NNC(=O)Cn1nccc1C)=C\c1ccc(C(C)C)cc1,nt,nt,nt,nt,nt,4,nt
CC(=O)NC(Cc1c[nH]c2ccccc12)C(=O)NN=Cc1ccccc1 (stereo not drawn),nt,nt,nt,nt,nt,1,nt
CCCC(=O)NNc1c2ccccc2nc2ccccc12,2,-2,1,-16,0,7,nt
Cc1nn(-c2ccccc2)cc1C=NNC(N)=S,nt,nt,nt,nt,nt,6,nt
CC1CCc2[nH]c3ccc(C(=O)O)cc3c2C1 (stereo not drawn),8,2,0,0,5,4,nt
C=CCn1c(C)cc(C(=O)CSc2nnc(NC(C)C)s2)c1C,1,-3,-5,-1,1,-5,nt
O=C1OC[C@H]2CCCN2C(=O)[C@@H](CC(=O)N(CCO)Cc2ccccc2)C/C=C\CC[C@H]1Cc1ccc(F)cc1,45*,nt,nt,5,nt,4,41
Cc1cccc(C(=O)ON=C2CCSc3ccc(C)cc32)c1,nt,nt,nt,nt,nt,-4,nt
Cc1cc(C)n2nc(/C(C#N)=C/c3ccccn3)c(C#N)c2n1,65*,-1,0,-2,5,-8,16
O=C(CCN1C(=O)S/C(=C\C=C\c2ccccc2)C1=O)Nc1ccc(O)cc1,43*,7,4,-1,1,1,34
O=C(COc1ccccc1C(=O)N/N=C\c1ccc(O)c(O)c1)N/N=C/c1ccc(O)c(O)c1,83*,3,4,11,4,nt,32
COc1ccc2cc(-c3cc(C(=O)OCC(=O)NC4CCS(=O)(=O)C4)c4ccccc4n3)ccc2c1 (stereo not drawn),46*,1,-1,nt,-1,i,37
SMILES,PREPL inh,PP1 inh,Fh CTSL1 inh,UBC13 inh,PP5 inh,UCH37 DUB inh,PREPL confirm
ON=Cc1ccc(OCc2ccccc2F)c(Cl)c1,nt,nt,nt,nt,nt,2,nt
CN(C)c1ccc(C(CNC(=O)c2ccccc2F)c2c[nH]c3ccccc23)cc1 (stereo not drawn),47*,-1,-2,-32,5,26*,51*
Cc1ccc(C(=O)NC(=S)Nc2ccc(N3CCN(C(=O)c4ccco4)CC3)cc2)cc1,48*,11,1,-6,4,2,37
CC(=O)N1CCN(c2ccc(NCc3ccc(C)cc3)cc2)CC1,74*,0,1,5,2,0,46*
CC1=CCC(C(=O)O)(C(=O)NN=Cc2cccs2)C(c2ccc(F)cc2)C1 (stereo not drawn),nt,nt,nt,nt,nt,2,nt
Cc1c(N)cccc1N,50*,-3,nt,-3,0,nt,15
COc1ccc(/C=C2\SC(=S)NC2=O)cc1OS(=O)(=O)c1ccc(NC(C)=O)cc1,nt,nt,nt,nt,nt,4,nt
COC(=O)CCC(=O)OC1(C)C(=O)C=C2C=C(C3CC3)N(CCc3c[nH]c4ccccc34)C=C2C1=O (stereo not drawn),63*,11,-11,-31,8,3,52*
O=C(c1ccc(CNc2c(N3CCCC3)c(=O)c2=O)cc1)N1CC=C(c2ccccc2)CC1,43*,-2,0,2,2,nt,42
CCOc1ccccc1N(C(=O)c1snc(C(N)=O)c1N)C(C(=O)NC1CCCC1)c1ccco1 (stereo not drawn),15,1,1,6,3,-58,nt
CCOC(=O)/C(C#N)=C1/C=CN(c2ccc(C)cc2)C=N1,7,-2,1,0,2,11,nt
Fc1ccc(N2CCN(c3cnc4ccccc4n3)CC2)cc1,45*,-1,0,5,2,-5,39
CCN(CCN(C)C)C(=O)C1CCN(S(=O)(=O)c2c(C)noc2/C=C/c2ccccc2F)CC1,44*,0,-2,4,1,5,42
Oc1ccc(C=Nn2c(-c3ccccc3)n[nH]c2=S)cc1,nt,nt,nt,nt,nt,6,nt
Nc1ccc2ncccc2c1N,47*,6,6,nt,2,17,46*

# Assay outcomes as filed in PubChem.
